Source: the M2OR odorant receptor database
Where a chain is given by its changes, count along the chain named.

Columns and labels:
Conditions in all cases: stereoisomer not certain
OR4K13 (Homo sapiens) = molecular target: T1, OR4K13 (Homo sapiens) (UniProt Q8NH42)
T1 sequence (whole entry): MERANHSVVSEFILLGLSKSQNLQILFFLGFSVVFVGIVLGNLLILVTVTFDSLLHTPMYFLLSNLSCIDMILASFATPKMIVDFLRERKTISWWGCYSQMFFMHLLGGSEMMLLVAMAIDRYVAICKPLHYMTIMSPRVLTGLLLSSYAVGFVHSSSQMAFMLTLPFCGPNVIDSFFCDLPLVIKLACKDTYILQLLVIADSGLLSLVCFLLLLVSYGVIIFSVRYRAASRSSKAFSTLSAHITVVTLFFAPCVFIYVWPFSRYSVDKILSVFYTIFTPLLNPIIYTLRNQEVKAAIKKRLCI
In short: (§1)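 Each entry records the cell line, G-protein, co-transfected protein and tags used. Methods varied with the source, often transient luciferase assays in mammalian cell lines. A receptor–molecule pair is called responsive (active) if the original authors judged its signal statistically different from baseline and non-responsive (inactive) otherwise.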

OR4K14 (Homo sapiens) = molecular target: T2, OR4K14 (Homo sapiens) (UniProt Q8NGD5)
T2 sequence (whole entry): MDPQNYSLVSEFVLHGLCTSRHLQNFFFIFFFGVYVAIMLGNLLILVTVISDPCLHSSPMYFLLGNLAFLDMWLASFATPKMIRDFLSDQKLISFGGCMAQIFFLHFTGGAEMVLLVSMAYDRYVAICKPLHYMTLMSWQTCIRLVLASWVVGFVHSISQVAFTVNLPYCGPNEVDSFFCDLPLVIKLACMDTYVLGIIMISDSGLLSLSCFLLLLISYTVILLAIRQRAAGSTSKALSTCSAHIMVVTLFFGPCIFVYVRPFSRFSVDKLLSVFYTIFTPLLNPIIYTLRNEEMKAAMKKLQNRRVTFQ
In short: as §1

OR4K15 (Homo sapiens) = molecular target: T3, OR4K15 (Homo sapiens) (UniProt Q8NH41)
T3 sequence (whole entry): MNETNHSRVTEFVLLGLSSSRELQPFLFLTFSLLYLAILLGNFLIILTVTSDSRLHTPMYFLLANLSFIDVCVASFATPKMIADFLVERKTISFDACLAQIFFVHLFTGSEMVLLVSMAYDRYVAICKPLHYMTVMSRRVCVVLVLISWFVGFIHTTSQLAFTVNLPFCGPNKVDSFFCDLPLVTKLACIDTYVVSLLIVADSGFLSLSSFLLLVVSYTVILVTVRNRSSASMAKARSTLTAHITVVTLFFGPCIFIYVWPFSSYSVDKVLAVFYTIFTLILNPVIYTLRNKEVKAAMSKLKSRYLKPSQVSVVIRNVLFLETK
In short: as §1

OR4K17 (Homo sapiens) = molecular target: T4, OR4K17 (Homo sapiens) (UniProt Q8NGC6)
T4 sequence (whole entry): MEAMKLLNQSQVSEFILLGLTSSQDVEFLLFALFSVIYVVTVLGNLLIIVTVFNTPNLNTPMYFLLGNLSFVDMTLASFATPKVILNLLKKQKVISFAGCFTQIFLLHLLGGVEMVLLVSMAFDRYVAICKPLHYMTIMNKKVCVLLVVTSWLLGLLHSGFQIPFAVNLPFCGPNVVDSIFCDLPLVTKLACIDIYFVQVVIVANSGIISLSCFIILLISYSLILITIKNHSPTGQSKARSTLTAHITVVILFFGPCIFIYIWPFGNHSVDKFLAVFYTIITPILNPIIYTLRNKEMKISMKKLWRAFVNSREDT
In short: as §1

OR4K2 (Homo sapiens) = molecular target: T5, OR4K2 (Homo sapiens) (UniProt Q8NGD2)
T5 sequence (whole entry): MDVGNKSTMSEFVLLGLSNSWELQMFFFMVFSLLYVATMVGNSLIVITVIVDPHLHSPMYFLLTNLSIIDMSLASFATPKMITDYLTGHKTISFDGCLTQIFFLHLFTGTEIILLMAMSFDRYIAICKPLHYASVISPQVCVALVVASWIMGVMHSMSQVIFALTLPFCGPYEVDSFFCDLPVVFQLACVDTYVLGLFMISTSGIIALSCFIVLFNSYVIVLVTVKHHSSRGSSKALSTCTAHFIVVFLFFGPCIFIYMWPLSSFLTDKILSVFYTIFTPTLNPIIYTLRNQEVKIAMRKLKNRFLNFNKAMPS
In short: as §1

OR4K5 (Homo sapiens) = molecular target: T6, OR4K5 (Homo sapiens) (UniProt Q8NGD3)
T6 sequence (whole entry): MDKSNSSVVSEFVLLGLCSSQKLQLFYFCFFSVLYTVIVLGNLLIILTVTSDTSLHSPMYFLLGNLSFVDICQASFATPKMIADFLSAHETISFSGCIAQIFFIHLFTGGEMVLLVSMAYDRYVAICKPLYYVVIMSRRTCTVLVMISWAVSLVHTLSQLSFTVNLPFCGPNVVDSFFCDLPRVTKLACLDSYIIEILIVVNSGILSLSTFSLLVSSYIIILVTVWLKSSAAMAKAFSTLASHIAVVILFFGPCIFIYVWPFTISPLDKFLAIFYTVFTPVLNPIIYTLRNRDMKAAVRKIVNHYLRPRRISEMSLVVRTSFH
In short: as §1

OR4K1 R304H = test system: T7, OR4K1 R304H
T7 sequence (whole entry): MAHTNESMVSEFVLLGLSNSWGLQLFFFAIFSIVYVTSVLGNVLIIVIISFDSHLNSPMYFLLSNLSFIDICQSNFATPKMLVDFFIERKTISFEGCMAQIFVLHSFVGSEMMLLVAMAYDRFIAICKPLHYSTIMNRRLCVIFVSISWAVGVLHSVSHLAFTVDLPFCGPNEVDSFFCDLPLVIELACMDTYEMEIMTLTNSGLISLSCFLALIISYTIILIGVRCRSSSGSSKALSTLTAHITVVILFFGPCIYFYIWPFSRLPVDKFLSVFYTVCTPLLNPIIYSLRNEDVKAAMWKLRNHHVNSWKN
In short: as §1

OR4K2 = test system: T8, OR4K2
T8 sequence (whole entry): T5 sequence (whole entry) with N307I
In short: as §1

OR4KF = test system: T9, OR4KF
T9 sequence (whole entry): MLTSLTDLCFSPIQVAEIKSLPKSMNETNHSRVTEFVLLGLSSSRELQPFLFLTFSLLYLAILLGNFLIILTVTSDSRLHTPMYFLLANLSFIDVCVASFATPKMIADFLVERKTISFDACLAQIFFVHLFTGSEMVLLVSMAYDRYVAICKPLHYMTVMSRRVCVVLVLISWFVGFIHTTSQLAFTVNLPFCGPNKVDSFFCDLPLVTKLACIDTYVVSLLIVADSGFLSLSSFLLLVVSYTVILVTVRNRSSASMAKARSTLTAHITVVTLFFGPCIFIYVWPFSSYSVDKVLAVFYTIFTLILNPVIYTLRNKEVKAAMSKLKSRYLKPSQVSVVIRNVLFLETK
In short: as §1

OR4K3 (Homo sapiens) = OR4K3 (Homo sapiens) (UniProt Q96R72)
OR4K3 (Homo sapiens), sequence (Q96R72 whole entry): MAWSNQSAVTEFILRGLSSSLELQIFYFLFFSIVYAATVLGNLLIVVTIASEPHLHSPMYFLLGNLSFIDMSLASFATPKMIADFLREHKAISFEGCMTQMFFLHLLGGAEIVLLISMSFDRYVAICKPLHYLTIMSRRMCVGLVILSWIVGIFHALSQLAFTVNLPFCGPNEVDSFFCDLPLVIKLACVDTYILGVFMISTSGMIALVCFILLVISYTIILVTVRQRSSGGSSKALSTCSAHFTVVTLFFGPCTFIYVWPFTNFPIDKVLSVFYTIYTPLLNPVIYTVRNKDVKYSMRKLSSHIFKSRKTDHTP
In short: as §1

Measured: odorant receptor agonist call

CCCCCC(=O)C(C)C(C)=O (stereo unspecified)
inactive: OR4K13 (Homo sapiens) | OR4K14 (Homo sapiens) | OR4K15 (Homo sapiens) | OR4K17 (Homo sapiens) | OR4K2 (Homo sapiens) | OR4K5 (Homo sapiens)

Cc1cnc(C)c(C)n1
not listed: OR4K15 (Homo sapiens) | OR4K17 (Homo sapiens) | OR4K3 (Homo sapiens)
inactive: all other assays above

CCCCC(S)C(C)CO (stereo unspecified)
inactive: OR4K13 (Homo sapiens) | OR4K14 (Homo sapiens) | OR4K15 (Homo sapiens) | OR4K17 (Homo sapiens) | OR4K2 (Homo sapiens) | OR4K5 (Homo sapiens)

CC(=O)c1c(C)c([N+](=O)[O-])c(C(C)(C)C)c([N+](=O)[O-])c1C
not listed: OR4K1 R304H | OR4K2 | OR4KF
inactive: all other assays above

CCC(S)C(C)CO (stereo unspecified)
inactive: OR4K13 (Homo sapiens) | OR4K14 (Homo sapiens) | OR4K15 (Homo sapiens) | OR4K17 (Homo sapiens) | OR4K2 (Homo sapiens) | OR4K5 (Homo sapiens)

CCCCCC(S)C(C)CO (stereo unspecified)
inactive: OR4K13 (Homo sapiens) | OR4K14 (Homo sapiens) | OR4K15 (Homo sapiens) | OR4K17 (Homo sapiens) | OR4K2 (Homo sapiens) | OR4K5 (Homo sapiens)

CCCCCCC=CCCC=O
not listed: OR4KF | OR4K3 (Homo sapiens)
inactive: all other assays above

CC1CCCCCCCCCCCCC(=O)C1 (stereo unspecified)
not listed: OR4K1 R304H | OR4K2 | OR4KF
inactive: all other assays above

CC(CO)CS (stereo unspecified)
inactive: OR4K13 (Homo sapiens) | OR4K14 (Homo sapiens) | OR4K15 (Homo sapiens) | OR4K17 (Homo sapiens) | OR4K2 (Homo sapiens) | OR4K5 (Homo sapiens)

CC1=C(O)C(=O)C(C)O1 (stereo unspecified)
not listed: OR4K15 (Homo sapiens) | OR4K17 (Homo sapiens) | OR4K3 (Homo sapiens)
inactive: all other assays above

CCCC(S)CCOC(C)=O (stereo unspecified)
not listed: OR4K15 (Homo sapiens) | OR4K17 (Homo sapiens) | OR4K3 (Homo sapiens)
inactive: all other assays above

CCC1OC(C)=C(O)C1=O (stereo unspecified)
not listed: OR4K15 (Homo sapiens) | OR4K17 (Homo sapiens) | OR4K3 (Homo sapiens)
inactive: all other assays above

CCC1OC(=O)C(O)=C1C (stereo unspecified)
not listed: OR4K15 (Homo sapiens) | OR4K17 (Homo sapiens) | OR4K3 (Homo sapiens)
inactive: all other assays above

CC1=C(O)C(=O)OC1C (stereo unspecified)
not listed: OR4K15 (Homo sapiens) | OR4K17 (Homo sapiens) | OR4K3 (Homo sapiens)
inactive: all other assays above

CC1=NC(C)C(C)S1 (stereo unspecified)
not listed: OR4K15 (Homo sapiens) | OR4K17 (Homo sapiens) | OR4K3 (Homo sapiens)
inactive: all other assays above
